We go through twelve compounds from ChEMBL document CHEMBL1135891, “Development of long-acting dopamine transporter ligands as potential cocaine-abuse therapeutic agents: chiral hydroxyl-containing derivatives of 1-[2-[bis(4-fluorophenyl)methoxy]ethyl]-4-(3-phenylpropyl)piperazine and 1-[2-(diphenylmethoxy)ethyl]-4-(3-phenylpropyl)piperazine” (J Med Chem, 2002).

In test [1] the target is Sodium-dependent serotonin transporter (Rattus norvegicus, UniProt P31652). The experiment in a line: Binding affinity for serotonin transporter. The gist of the method:
(§1)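 [125I]RTI-55 competition binding. Drugs and blockers in 55.2 mM sodium phosphate buffer pH 7.4 with 1 mg/mL BSA. Radioligand in the same buffer with chymostatin, leupeptin, EDTA and EGTA. Triplicate incubation for 18–24 h at 4 °C to equilibrium. Filtered over GF/B filters presoaked in 2% polyethylenimine, washed with ice-cold Tris-HCl/NaCl pH 7.4. Ki derived.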

Test [2] has as its target Sodium-dependent dopamine transporter (Rattus norvegicus, UniProt P23977). The test is described as follows: Binding affinity for dopamine transporter. The gist of the method: as §1
The target of test [3] is Monoamine transporters; serotonin & dopamine (Rattus norvegicus) (UniProt P31652+P23977). The test is described as follows: Selectivity ratio for serotonin transporter to dopamine transporter. Format: protein assay.
Another test relates to Rattus norvegicus. The experiment in a line: Dopamine (DA) reuptake inhibition properties of in vivo extracellular dopamine (ECDA) levels in rat nucleus accumbens microdialysis assay, at […]. It is filed as functional. The gist of the method: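 Male Sprague–Dawley rats (300–450 g), conscious and freely moving, with jugular catheters and nucleus accumbens probes (2 mm exchange surface). Single iv doses (as salt) of drug or saline vehicle given after three baseline samples. Dialysate taken every 20 min for 2 h, DA by microbore HPLC-EC. Values are pg/5 µL, mean ± SEM, n = 4–5 rats/group. Repeated-measures ANOVA.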

As a reminder, the Ki is a measure of affinity in units of concentration, obtained from inhibition or displacement. Low readings indicate a stronger hold on the target, high ones a looser hold on the target.

Sodium-dependent dopamine transporter, sequence (P23977 whole entry): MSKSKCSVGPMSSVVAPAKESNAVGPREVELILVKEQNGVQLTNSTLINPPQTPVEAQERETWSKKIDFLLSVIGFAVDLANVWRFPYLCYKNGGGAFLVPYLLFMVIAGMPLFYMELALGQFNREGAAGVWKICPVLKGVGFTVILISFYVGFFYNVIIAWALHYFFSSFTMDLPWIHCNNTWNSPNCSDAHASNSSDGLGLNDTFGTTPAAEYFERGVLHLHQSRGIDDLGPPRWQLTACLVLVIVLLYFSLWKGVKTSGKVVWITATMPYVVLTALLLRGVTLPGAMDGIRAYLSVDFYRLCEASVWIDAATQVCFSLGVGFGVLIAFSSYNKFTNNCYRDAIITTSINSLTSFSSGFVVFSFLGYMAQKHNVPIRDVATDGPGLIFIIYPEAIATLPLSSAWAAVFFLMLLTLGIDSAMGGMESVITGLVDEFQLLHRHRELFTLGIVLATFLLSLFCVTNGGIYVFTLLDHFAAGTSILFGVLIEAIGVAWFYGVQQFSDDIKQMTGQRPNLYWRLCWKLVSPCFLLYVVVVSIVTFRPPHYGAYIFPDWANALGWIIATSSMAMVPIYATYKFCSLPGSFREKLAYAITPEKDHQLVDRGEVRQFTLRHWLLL
Monoamine transporters; serotonin & dopamine (Rattus norvegicus), sequence (P23977 whole entry, looked up): as the sequence (P23977 whole entry) above
Monoamine transporters; serotonin & dopamine (Rattus norvegicus), sequence (P31652 whole entry, looked up): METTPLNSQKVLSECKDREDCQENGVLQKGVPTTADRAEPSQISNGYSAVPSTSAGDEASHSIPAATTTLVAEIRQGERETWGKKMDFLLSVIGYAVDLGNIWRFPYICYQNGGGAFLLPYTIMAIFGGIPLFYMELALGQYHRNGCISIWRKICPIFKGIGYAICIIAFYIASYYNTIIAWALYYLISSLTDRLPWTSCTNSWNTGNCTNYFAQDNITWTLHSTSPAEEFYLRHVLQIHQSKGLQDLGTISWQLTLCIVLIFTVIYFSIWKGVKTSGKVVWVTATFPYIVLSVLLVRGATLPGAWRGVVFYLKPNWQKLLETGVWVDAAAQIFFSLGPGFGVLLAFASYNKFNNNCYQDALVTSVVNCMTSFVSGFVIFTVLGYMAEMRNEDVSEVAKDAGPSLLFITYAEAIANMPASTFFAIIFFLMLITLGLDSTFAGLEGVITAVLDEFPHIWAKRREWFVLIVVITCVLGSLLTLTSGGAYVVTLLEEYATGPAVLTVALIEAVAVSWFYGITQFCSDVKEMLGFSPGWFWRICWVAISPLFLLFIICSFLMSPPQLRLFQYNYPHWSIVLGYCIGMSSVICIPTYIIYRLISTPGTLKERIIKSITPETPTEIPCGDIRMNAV
Sodium-dependent serotonin transporter, sequence (P31652 whole entry): as the sequence (P31652 whole entry, looked up) above

As for `OCC(c1ccccc1)N1CCN(CCOC(c2ccccc2)c2ccccc2)CC1` (racemic), the Ki in test [1] was found to be 3.8 µM; in test [2] it was 0.12 µM. The Ratio in test [3] was determined as 32.

Consider `O[C@@H](Cc1ccccc1)CN1CCN(CCOC(c2ccccc2)c2ccccc2)CC1`, for which the Ki in test [1] came to 2.16 µM; in test [2], 0.0023 µM. In test [3], the Ratio was found to be 939.

For the compound `O[C@H](Cc1ccccc1)CN1CCN(CCOC(c2ccccc2)c2ccccc2)CC1`, the Ki in test [1] came to 1.8 µM; in test [2], 0.025 µM. Moreover, the Ratio in test [3] is 72.

With `O[C@H](Cc1ccccc1)CN1CCN(CCOC(c2ccc(F)cc2)c2ccc(F)cc2)CC1`, the Ki in test [1] is 0.16 µM; in test [2], 0.012 µM. For the same compound, the DA level in the test on Rattus norvegicus amounted to 1.73 pg 5ul-1. In addition, the Ratio in test [3] stood at 13.

Regarding `O[C@H](CN1CCN(CCOC(c2ccc(F)cc2)c2ccc(F)cc2)CC1)c1ccccc1`, the Ki amounted to 0.077 µM in test [1] and 0.011 µM in test [2]. In addition, the Ratio in test [3] was 7.

`OC(Cc1ccccc1)CN1CCN(CCOC(c2ccc(F)cc2)c2ccc(F)cc2)CC1` (racemic): the Ki in test [1] turned out to be 0.12 µM; in test [2], 0.0023 µM. Also, the Ratio in test [3] worked out at 52.

As to `O[C@@H](CN1CCN(CCOC(c2ccc(F)cc2)c2ccc(F)cc2)CC1)c1ccccc1`, the Ki was determined as 0.013 µM in test [1] and 0.026 µM in test [2]. Also, the Ratio in test [3] came out at 0.5.

As to `O[C@@H](CN1CCN(CCOC(c2ccccc2)c2ccccc2)CC1)c1ccccc1`, the Ki turned out to be 0.33 µM in test [1] and 0.17 µM in test [2]. Further, the Ratio in test [3] was determined as 2.

As for `O[C@H](CN1CCN(CCOC(c2ccccc2)c2ccccc2)CC1)c1ccccc1`, the figures for the Ki in test [1] and in test [2] were 1.4 µM and 0.03 µM, respectively. Further, the Ratio in test [3] came out at 47.

On to `OCC(c1ccccc1)N1CCN(CCOC(c2ccc(F)cc2)c2ccc(F)cc2)CC1` (racemic), for which the Ki amounted to 2.5 µM in test [1] and 0.048 µM in test [2]. Besides, in test [3], the Ratio amounted to 52.

As to `Fc1ccc(C(OCCN2CCN(CCc3ccccc3)CC2)c2ccc(F)cc2)cc1`, the Ki in test [1] stood at 0.036 µM; in test [2] it was 0.008 µM. Further, in test [3], the Ratio was 5.

For the compound `O[C@@H](Cc1ccccc1)CN1CCN(CCOC(c2ccc(F)cc2)c2ccc(F)cc2)CC1`, the figures for the Ki in test [1] and in test [2] were 0.23 µM and 0.00075 µM, respectively. For the same compound, the DA level in the test with Rattus norvegicus is 1.73 pg 5ul-1. Also, the Ratio in test [3] was determined as 307.
